The values below come from ChEMBL document CHEMBL4732207, “Design, Synthesis and Structure-Activity Relationship Studies of Glycosylated Derivatives of Marine Natural Product Lamellarin D” (Eur J Med Chem, 2021).

For orientation: IC50 means the concentration at which inhibition is half-maximal. The term solubility denotes the dissolved amount per volume that the medium holds.

≈ marks a conversion by molar mass, not a printed value.

One series deals with HGC-27. The series can be described thus: Cytotoxicity against human HGC-27 cells assessed as reduction in cell viability incubated for 72 hrs by MTT assay. In kind it is functional, cell-based. The following applies: HGC-27, 72 h. In short, it runs like this:
(§1)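 Cells resuspended in DMEM plus 10% FBS and seeded at 5 000 cells/well. They were incubated overnight at 37 °C in 5% CO2, then exposed to serial dilutions for 72 h at 37 °C. Medium was replaced with fresh medium containing 0.5 mg/mL MTT for 4 h, formazan dissolved in DMSO, and A540 read. Proliferation = A540 treated/control ×100%. IC50 is the concentration inhibiting proliferation by 50%.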
Background: Tetrazolium assays rely on reduction of a dye to a coloured formazan, in cell work by metabolically active cells.
`COc1cc(-c2c3c4cc(OC)c(O[C@@H]5O[C@H](CO)[C@@H](O)[C@H]5O)cc4oc(=O)c3n3ccc4cc(O)c(OC)cc4c23)ccc1O`: the IC50 stood at 862 nM.

With `COc1cc(-c2c3c4cc(OC)c(O)cc4oc(=O)c3n3ccc4cc(O[C@@H]5O[C@H](CO)[C@@H](O)[C@H]5O)c(OC)cc4c23)ccc1O`, the IC50 came to 1240 nM.

For `COc1cc(-c2c3c4cc(OC)c(O)cc4oc(=O)c3n3ccc4cc(O[C@H]5O[C@H](CO)[C@@H](O)[C@H](O)[C@@H]5O)c(OC)cc4c23)ccc1O`, the IC50 amounted to 219 nM.

As to `COc1cc2c(cc1O)oc(=O)c1c2c(-c2ccc(O[C@@H]3O[C@H](CO)[C@@H](O)[C@H]3O)c(OC)c2)c2c3cc(OC)c(O)cc3ccn21`, the IC50 amounted to 224 nM.

Another series deals with A549. Description: Cytotoxicity against human A549 cells assessed as reduction in cell viability incubated for 72 hrs by MTT assay. It counts as functional, cell-based. The following applies: A549, 72 h. The gist of the method:
as §1
Turning to `COc1cc(-c2c3c4cc(OC)c(O[C@@H]5O[C@H](CO)[C@@H](O)[C@H]5O)cc4oc(=O)c3n3ccc4cc(O)c(OC)cc4c23)ccc1O`, the IC50 was 2860 nM.

As to `COc1cc(-c2c3c4cc(OC)c(O)cc4oc(=O)c3n3ccc4cc(O[C@@H]5O[C@H](CO)[C@@H](O)[C@H]5O)c(OC)cc4c23)ccc1O`, the IC50 was determined as 4120 nM.

Regarding `COc1cc(-c2c3c4cc(OC)c(O)cc4oc(=O)c3n3ccc4cc(O[C@H]5O[C@H](CO)[C@@H](O)[C@H](O)[C@@H]5O)c(OC)cc4c23)ccc1O`, the IC50 worked out at 3240 nM.

In the case of `COc1cc2c(cc1O)oc(=O)c1c2c(-c2ccc(O[C@@H]3O[C@H](CO)[C@@H](O)[C@H]3O)c(OC)c2)c2c3cc(OC)c(O)cc3ccn21`, the IC50 was determined as 659 nM.

System in the next series: not listed separately
Description: Aqueous solubility of compound in deionized water by HPLC-HRMS analysis. In kind it is physicochemical. The conditions noted are these: buffer.
Compound `COc1cc(-c2c3c4cc(OC)c(O)cc4oc(=O)c3n3ccc4cc(O[C@H]5O[C@H](CO)[C@@H](O)[C@H](O)[C@@H]5O)c(OC)cc4c23)ccc1O` returned a solubility of 0.23 nM (≈ 0.152 ng/mL).

The subject of a further series is MDA-MB-231. Description: Cytotoxicity against human MDA-MB-231 cells assessed as reduction in cell viability incubated for 72 hrs by MTT assay. In kind it is functional, cell-based. The conditions noted are these: MDA-MB-231, 72 h. The gist of the method:
as §1
For `COc1cc(-c2c3c4cc(OC)c(O[C@@H]5O[C@H](CO)[C@@H](O)[C@H]5O)cc4oc(=O)c3n3ccc4cc(O)c(OC)cc4c23)ccc1O`, the IC50 stood at 2690 nM.

As for `COc1cc(-c2c3c4cc(OC)c(O)cc4oc(=O)c3n3ccc4cc(O[C@@H]5O[C@H](CO)[C@@H](O)[C@H]5O)c(OC)cc4c23)ccc1O`, the IC50 was determined as 5080 nM.

As for `COc1cc(-c2c3c4cc(OC)c(O)cc4oc(=O)c3n3ccc4cc(O[C@H]5O[C@H](CO)[C@@H](O)[C@H](O)[C@@H]5O)c(OC)cc4c23)ccc1O`, the IC50 is 1990 nM.

With `COc1cc2c(cc1O)oc(=O)c1c2c(-c2ccc(O[C@@H]3O[C@H](CO)[C@@H](O)[C@H]3O)c(OC)c2)c2c3cc(OC)c(O)cc3ccn21`, the IC50 worked out at 2110 nM.

The next series deals with HCT-116. The series can be described thus: Cytotoxicity against human HCT-116 cells assessed as reduction in cell viability incubated for 72 hrs by MTT assay. It counts as functional, cell-based. The conditions noted are these: HCT-116, 72 h. The gist of the method:
as §1
Turning to `COc1cc(-c2c3c4cc(OC)c(O[C@@H]5O[C@H](CO)[C@@H](O)[C@H]5O)cc4oc(=O)c3n3ccc4cc(O)c(OC)cc4c23)ccc1O`, the IC50 came out at 1160 nM.

For the compound `COc1cc(-c2c3c4cc(OC)c(O)cc4oc(=O)c3n3ccc4cc(O[C@@H]5O[C@H](CO)[C@@H](O)[C@H]5O)c(OC)cc4c23)ccc1O`, the IC50 was 1280 nM.

On to `COc1cc(-c2c3c4cc(OC)c(O)cc4oc(=O)c3n3ccc4cc(O[C@H]5O[C@H](CO)[C@@H](O)[C@H](O)[C@@H]5O)c(OC)cc4c23)ccc1O`, for which the IC50 turned out to be 1420 nM.

As for `COc1cc2c(cc1O)oc(=O)c1c2c(-c2ccc(O[C@@H]3O[C@H](CO)[C@@H](O)[C@H]3O)c(OC)c2)c2c3cc(OC)c(O)cc3ccn21`, the IC50 came to 614 nM.

A further series has as its system HepG2. The series can be described thus: Cytotoxicity against human HepG2 cells assessed as reduction in cell viability incubated for 72 hrs by MTT assay. In kind it is functional, cell-based. The conditions noted are these: HepG2, 72 h. The gist of the method: as §1
`COc1cc(-c2c3c4cc(OC)c(O[C@@H]5O[C@H](CO)[C@@H](O)[C@H]5O)cc4oc(=O)c3n3ccc4cc(O)c(OC)cc4c23)ccc1O`: the IC50 came out at 627 nM.

With `COc1cc(-c2c3c4cc(OC)c(O)cc4oc(=O)c3n3ccc4cc(O[C@@H]5O[C@H](CO)[C@@H](O)[C@H]5O)c(OC)cc4c23)ccc1O`, the IC50 came out at 937 nM.

With `COc1cc(-c2c3c4cc(OC)c(O)cc4oc(=O)c3n3ccc4cc(O[C@H]5O[C@H](CO)[C@@H](O)[C@H](O)[C@@H]5O)c(OC)cc4c23)ccc1O`, the IC50 stood at 3880 nM.

`COc1cc2c(cc1O)oc(=O)c1c2c(-c2ccc(O[C@@H]3O[C@H](CO)[C@@H](O)[C@H]3O)c(OC)c2)c2c3cc(OC)c(O)cc3ccn21`: the IC50 was 332 nM.
